Only some compounds are listed: those with a hit (about 2.3% of all), similar ones and a draw of the others.
TRPC4 inh – blocks the mouse TRPC4 cation channel; AID 2247; hit rate 0.39% among 300,000; B-score at 10 µM; Q9QUQ5; HEK293 TRPC4beta/mu-opioid, DAMGO-evoked Fluo4 calcium flux; active compounds read low;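 active = B-score over 3 SD under the library average, no early fluorescence shift, positive overall ratio signal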
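Signal: kinetic Fluo4 fluorescence imaging of calcium influx. Material: stable TRPC4beta/mu-opioid receptor HEK293 cells. Probe or stimulus: DAMGO in two steps, submaximal then maximal.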
TRPC4 PAM – allosteric potentiators of mouse TRPC4 channel. Q9QUQ5. HEK293 TRPC4beta/mu-opioid, DAMGO EC20, Fluo-4 Ca2+ flux; active compounds read high. B-score at 10 µM. hit rate 0.42% among 310,000. AID 2227;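 active = B-score of calcium response area above 5 SD of library B-scores, with initial fluorescence ratio within 5 SD of library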;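 note: B-score of integrated fluorescence ratio over time as area under calcium response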
TRPC6 activator – activates the mouse TRPC6 cation channel. Q61143. HEK293-TRPC6 membrane potential dye fluorescence; active compounds read high. B-score at 10 µM. hit rate 0.13% among 310,000;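 active = B-score of the integrated fluorescence ratio above library mean plus 3 SD, and starting fluorescence ratio within library mean plus 5 SD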;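 note: higher score means more depolarization so channel activation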
TRPC6 inh – blocks the mouse TRPC6 cation channel. hit rate 1.1% among 310,000. B-score at 10 µM. Q61143. HEK293-TRPC6, membrane potential dye, ACh-evoked depolarization; active compounds read low;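 active = B-score under library mean minus 3 SD, initial fluorescence not abnormally high, positive integrated signal ratio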;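 note: B-score derived from integrated fluorescence ratio over the kinetic read; more negative B-score means stronger inhibition of depolarization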
TRPC4 act – activators of mouse TRPC4 channel; B-score at 10 µM; hit rate 0.49% among 310,000; HEK293 TRPC4beta/mu-opioid, Fluo4 calcium fluorescence; active compounds read high; Q9QUQ5;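 active = B-score above 5 SD of library B-scores, and initial fluorescence ratio not above library mean plus 5 SD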;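 note: positive B-score marks a calcium rise read as TRPC4 activation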
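System – HEK293 cells stably co-expressing mouse TRPC4beta and mu-opioid receptor · Signal – Fluo4 calcium-sensitive dye fluorescence, kinetic, 1 Hz baseline · Benchmarks – buffer (low) and maximal DAMGO (high) · Read-out – B score of integrated fluorescence ratio per well · Incubation – dye loading 45 min room temperature, 110 s kinetic read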
* = called active by the depositor; i = inactive.

SMILES	TRPC4 inh	TRPC4 PAM	TRPC6 activator	TRPC6 inh	TRPC4 act
CCN(CCNC(=O)C1CCN(Cc2nc(-c3ccc(Cl)cc3)oc2C)CC1)c1ccccc1	i	i	i	-6.6*	i
COc1ccccc1C(=O)NCC(c1cccnc1)N(C)C (stereo unspecified)	i	i	i	i	i
C#CCNC(=O)C1=C[C@H](C2CCCCC2)C[C@H](OCc2ccc(CO)cc2)O1	i	i	i	i	57*
CCc1nc2ccccc2n1Cc1ccccc1OC	-5*	i	i	i	i
CNC(=S)N1N=C(c2ccc(C)cc2)CC1c1ccc(OC)cc1 (stereo unspecified)	i	i	i	i	i
COc1cc(CN(C)CC2CCCN(CCc3ccccc3F)C2)cc(Cl)c1OC (stereo unspecified)	-6*	i	i	i	i
CCCCn1c(NCCO)nc2ccccc21	-6*	i	i	i	i
COc1ccc(CCNC(=O)COC(=O)c2cnc(C)cn2)cc1OC	i	i	i	i	i
Cc1ccc(NC(=O)c2cccs2)cc1NC(=O)c1cccc(F)c1	i	i	i	i	i
CC(=O)c1c(O)c(C)c(O)c2c1OC1=CC(=O)C(C(C)=O)C(=O)[C@@]12C (stereo partly specified)	-6*	i	i	i	90*
COc1ccc(C(CNC(=O)CSc2ccccc2C)N(C)C)cc1 (stereo unspecified)	i	i	i	i	116*
CCOC(=O)N1CCC(N(CCOC)C(=O)Nc2ccc(CC)cc2)CC1	i	i	i	i	i
N#Cc1c(NC(NC(=O)c2ccco2)C(=O)c2ccccc2)sc2c1CCCC2 (stereo unspecified)	i	i	i	i	i
c1csc(-c2nnc3ccccn23)c1	i	i	i	i	i
CCC1CN(C(=O)Nc2cccc(C)c2)c2cc(C)ccc2O1 (stereo unspecified)	i	i	i	i	i
CCOC(=O)C1(Cc2cccc(F)c2)CCN(Cc2cnn(CC)c2C)CC1	i	i	i	i	143*
COc1ccc(/C=C2\CCCC3C2=NN(C(=O)CSc2n[nH]c(N)n2)C3c2ccc(OC)cc2)cc1 (stereo unspecified)	i	12*	i	i	i
Cc1cc(=O)[nH]c(N2CCN(C(=O)c3ccco3)CC2)n1	i	i	i	i	i
Cc1ccc(Nc2c(-c3ccccc3)nc3cnccn23)cc1	i	i	i	i	i
N#CCCN(C(=O)COC(=O)Cc1ccc(Br)cc1)c1ccccc1	i	i	i	i	i
O=C(/C=C/c1ccc(Cl)cc1)N(Cc1ccccc1)C1CCS(=O)(=O)C1 (stereo unspecified)	i	20*	i	i	i
O=C(COc1ccc(Cl)cc1Cl)NCCCn1ccnc1	i	i	i	i	i
CN1C(=O)C(CC(=O)Nc2ccccc2F)N(NC(=O)c2ccc(Br)cc2)C1=S (stereo unspecified)	i	i	i	i	i
COc1ccccc1Cn1c(=S)[nH]c2cc(C(=O)N3CCCC3)ccc2c1=O	i	i	i	i	i
CCN1CC(CN(C)Cc2cn(-c3cccc(C)c3)nc2-c2cccc(F)c2)CC1=O (stereo unspecified)	i	i	i	i	73*
SMILES	TRPC4 inh	TRPC4 PAM	TRPC6 activator	TRPC6 inh	TRPC4 act
Cc1ccc(NC(=O)C(C)OC(=O)Cc2c[nH]c3ccccc23)cc1 (stereo unspecified)	-6*	i	i	i	i
Cc1ccc(S(=O)(=O)N2CCN(C(=O)CSc3nnc(C)c(=O)[nH]3)CC2)cc1	i	i	i	i	i
CCCN1C=CC(=CC=C(C#N)C#N)C=C1	i	i	i	i	i
Cc1cc(C)nc(/N=C(\N)Nc2ccc(OCc3ccccc3)cc2)n1	i	i	i	i	61*
Nc1cc(N2CCCCC2)c(Cl)cc1[N+](=O)[O-]	i	i	i	i	i
Cc1noc(/C=C/c2cccs2)c1S(=O)(=O)N1CCC(C(=O)NCCCN2CCCC(C)C2)CC1 (stereo unspecified)	i	10*	i	i	i
O=C(N/N=C/c1c(O)ccc2ccccc12)c1cccc(C(F)(F)F)c1	i	12*	i	i	i
CCOC(=O)C1(CCOc2ccccc2)CCN(Cc2ccc(OC)cc2)CC1	i	i	i	i	94*
COc1ccc(-c2cc(C#N)nc(N3CCNCC3)n2)cc1	i	i	i	i	129*
CCN1CCC2(CC1)N=C(c1ccc(F)cc1)C(=S)N2	i	i	i	i	i
CN1CCCCC1CCN1c2ccccc2Sc2ccc(S(C)=O)cc21 (stereo unspecified)	i	i	i	-7.5*	i
Cc1ccc(-n2cc(CNC(C)c3cnn(C)c3C)c(-c3ccc(F)cc3)n2)cc1 (stereo unspecified)	i	i	i	i	184*
Nc1ccc(Sc2ccc([N+](=O)[O-])cc2)cc1	-6*	i	i	i	i
O=C(C1COc2ccccc2O1)N1CCN(c2ccccc2Cl)CC1 (stereo unspecified)	i	i	i	i	i
CCC/C=N/NC(=O)C1COc2ccccc2O1 (stereo unspecified)	i	i	i	i	i
Cc1ccc(Oc2ccccc2/C=N/O)cc1	-7*	i	i	i	i
Nc1ccc(-c2cc3ccccc3oc2=O)cc1	i	i	i	i	i
NS(=O)(=O)c1ccc(CCNC(=O)c2cccc(OC(F)F)c2)cc1	i	i	i	i	i
N#Cc1ccc(-c2ccccc2)nc1SCCN1CCOCC1	i	20*	i	i	i
COc1ccc(C(O)(C2CCCCC2)C(CN2CCOCC2)c2ccccc2)cc1 (stereo unspecified)	i	14*	i	i	i
NC(=O)C1CCCN(CCc2ccccc2)C1 (stereo unspecified)	i	i	i	i	103*
Cc1[nH]n2c(=O)cc(-c3ccc([N+](=O)[O-])cc3)nc2c1-c1ccccc1	-5*	i	i	i	i
CC1(NC(=S)NCCO)CCS(=O)(=O)C1 (stereo unspecified)	i	i	i	i	i
COC(=O)c1ccc(N2CCN(C)CC2)c(NC(=O)c2cccs2)c1	i	i	i	i	142*
COc1ccc(-c2cc(C(F)(F)F)nc(N3CCN(C)CC3)n2)cc1	i	15*	i	i	i
CC1CCN(C(C(=O)NC2CCCCC2)c2cc3c(cc2[N+](=O)[O-])OCO3)CC1 (stereo unspecified)	i	11*	i	i	i
Fc1ccc(CN2CCC(Cc3ccccc3)CC2)cc1F	-6*	i	i	i	i

Screening results (PubChem BioAssay)
